Measurements reported in ChEMBL document CHEMBL4680079, “Discovery of a Quinoline-4-carboxamide Derivative with a Novel Mechanism of Action, Multistage Antimalarial Activity, and Potent in Vivo Efficacy” (J Med Chem, 2016).
Values after ≈ are worked out from the molar mass of the structure shown.

Columns and labels:
MRC5 = test: Antiproliferative activity against human MRC5 cells assessed as reduction in cell viability after 68 hrs by resazurin dye based fluorescence assay; conditions: MRC5, 68 h
Method in brief: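 MRC-5 fibroblasts plated overnight as monolayers, exposed to compound pre-diluted in MEM for 68 h. Resazurin then added (final 50 μM) for 3 h, fluorescence read at ex 528/em 590 nm. Signal converted to % inhibition against high- and no-inhibition controls. Plates accepted at Z' > 0.5.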

[1] = Permeability of the compound at 10 uM incubated for 5 hrs by UPLC-MS/MS analysis based PAMPA method; assay type: ADME; conditions: read-out: permeability
Method in brief: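 PAMPA run on a lipid-oil-lipid tri-layer filter at pH 7.4. Compound at 10 μM in PBS (DMSO ≤5%) in donor wells, PBS in acceptor wells, kept 5 h at room temperature. Both compartments quantified by UPLC-MS/MS. Data accepted only when recovery exceeded 70%.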

Plasmodium falciparum = test: Antiplasmodial activity against chloroquine-sensitive Plasmodium falciparum 3D7 infected in human red blood cells assessed as growth inhibition by SYBR Green fluorescence assay; assay type: functional, organism-based, RBC; conditions: 3D7, Erythrocyte
Method in brief: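 P. falciparum 3D7 grown in 5% human red cells in RPMI 1640 (pH 7.3) with 0.5% Albumax II, hypoxanthine and gentamicin at 37°C under 1% O₂/3% CO₂. Growth measured by SYBR green fluorescence (ex 485/em 528 nm), with mefloquine as assay control. EC50 calculated.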

[2] = Volume of distribution at steady state in Sprague-Dawley rat at 1 mg/kg, iv administered as bolus dose by UPLC-MS/MS analysis; assay type: ADME, organism-based; conditions: Sprague-Dawley, in vivo, read-out: Vdss
Method in brief: (§1)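 Male Sprague Dawley rats (n=3/route) received an iv bolus solution at 1 mg free base/kg (5 mL/kg; 5% DMSO in saline). Blood sampled from 5 min to 30 or 48 h post-dose, mixed with two volumes water, frozen, then analysed by UPLC-MS/MS. Parameters derived from the blood concentration-time curve.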

Plasmodium berghei [3] = test: Antiplasmodial activity against Plasmodium berghei ANKA infected in NMRI mouse assessed as reduction in parasitemia at 1 mg/kg, po QD for 4 days; assay type: functional; design: scale not given: the % may be the effect or the level left; conditions: time 4 day
Method in brief: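 Female NMRI mice (n=3 per group, randomized, not blinded) infected with GFP-transfected P. berghei ANKA. Oral dosing once daily for 4 days in 10% DMSO/40% PEG400/50% water or HPMC suspension vehicle. Parasitaemia measured by flow cytometry on blood collected 96 h after infection. Mice watched for toxicity over 4 h post-dose each day.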

[4] = Half-life in Sprague-Dawley rat at 1 mg/kg, iv administered as bolus dose by UPLC-MS/MS analysis; assay type: ADME, organism-based; conditions: Sprague-Dawley, in vivo; method in brief: as §1
[5] = Intrinsic clearance in Sprague-Dawley rat liver microsomes at 0.5 uM in presence of NADPH incubated upto 30 mins by UPLC-MS/MS analysis; assay type: ADME, Microsome; conditions: 0.5 h
Method in brief: (§2)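 Compound at 0.5 μM incubated with female CD1 mouse, male Sprague-Dawley rat or pooled human liver microsomes (0.5 mg/mL, 50 mM potassium phosphate, pH 7.4). Reaction started with excess NADPH. Samples taken at 0-30 min, quenched in acetonitrile, analysed by UPLC-MS/MS. Verapamil used as control, single time course.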

[6] = Kinetic aqueous solubility of the compound by laser nephelometry; assay type: physicochemical; conditions: read-out: Kinetic_solubility
Method in brief: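 Kinetic solubility measured by laser nephelometry. DMSO serial dilutions diluted into water to give final 100–5 μg/mL at 1.0% DMSO. Read immediately, in triplicate aliquots.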

Plasmodium berghei [7] = test: Antiplasmodial activity against Plasmodium berghei ANKA infected in NMRI mouse assessed as survival days at 1 mg/kg, po QD for 4 days; assay type: functional; conditions: time 4 day
[8] = Cmax in Sprague-Dawley rat at 3 mg/kg, po administered via gavage by UPLC-MS/MS analysis; assay type: ADME, organism-based; design: route oral, dose 3 mg/kg; conditions: in vivo
Method in brief: (§3)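 Oral gavage solution, 3 mg free base/kg (10 mL/kg; 0.5% w/v HPMC, 0.4% v/v Tween 80, 0.5% v/v benzyl alcohol), given to male Sprague Dawley rats (n=3). Blood taken at 5, 15, 30 min and 1, 2, 4, 6, 8, 24, 30 h, mixed with two volumes water, analysed by UPLC-MS/MS.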

[9] = AUC in Sprague-Dawley rat at 3 mg/kg, po administered via gavage by UPLC-MS/MS analysis; assay type: ADME, organism-based; design: dose 3 mg/kg; conditions: in vivo; method in brief: as §3
[10] = Intrinsic clearance in human liver microsomes at 0.5 uM in presence of NADPH incubated upto 30 mins by UPLC-MS/MS analysis; assay type: ADME, Microsome; conditions: 0.5 h; method in brief: as §2
[11] = Tmax in Sprague-Dawley rat at 3 mg/kg, po administered via gavage by UPLC-MS/MS analysis; assay type: ADME, organism-based; conditions: in vivo; method in brief: as §3
[12] = Clearance in Sprague-Dawley rat blood at 1 mg/kg, iv administered as bolus dose by UPLC-MS/MS analysis; assay type: ADME, organism-based; method in brief: as §1
[13] = Oral bioavailability in Sprague-Dawley rat at 3 mg/kg administered via gavage by UPLC-MS/MS analysis; assay type: ADME, organism-based; conditions: in vivo; method in brief: as §3
[14] = Intrinsic clearance in CD1 mouse liver microsomes at 0.5 uM in presence of NADPH incubated upto 30 mins by UPLC-MS/MS analysis; assay type: ADME, Microsome; conditions: 0.5 h; method in brief: as §2

O=C(NCCN1CCCC1)c1cc(-c2ccc(CN3CCOCC3)cc2F)nc2ccc(F)cc12
EC50 (MRC5): 41 µM
Papp at 5 h, 10 µM [1]: 13.2 ×10⁻⁶ cm/s
EC50 (Plasmodium falciparum): 0.002 µM
Vd [2]: 10 L/kg
Activity (Plasmodium berghei [3]): 99.9%
half-life [4]: 4 h
CLH [5]: < 0.5 mL/min/g
solubility kinetic [6]: 208 µM (≈ 100 µg/mL)
Survival (Plasmodium berghei [7]): 14 days
Cmax [8]: 29 ng/mL
AUC [9]: 507 ng·h/mL
CLH [10]: 1.5 mL/min/g
Tmax [11]: 8 h
clearance [12]: 32 mL/min/kg
bioavailability [13]: 33%
CLH [14]: < 0.5 mL/min/g
